Assay results reported in publication PMC3294036 (Nature structural & molecular biology, 2012).

How the values were obtained:
calcineurin (CN) [1] = molecular target: calcineurin (CN) (UniProt Q08209); experiment: Calcineurin-AKAP79 competitive binding assay; parameters: species or system human; conditions: for Ki: read-out: estimated Ki, competition with fluorescent PVIVIT peptide for binding to CN, GST-AKAP79(333–348) fusion proteins (14mer), representative of three experiments
[2] = system: NFAT3 (NFATc4) nuclear translocation in hippocampal neurons; experiment: NFAT translocation assay after KCl depolarization; type: cell-based, rat; conditions: full-length AKAP79 expressed after AKAP150 RNAi; 3-min 90 mM KCl
calcineurin (CN) [3] = molecular target: calcineurin (CN) (UniProt Q08209); type: binding, human; conditions: 36 °C
In short: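 ATTO 425-labeled AKAP79(333–408) donor (100 nM) was complexed with tetramethylrhodamine-labeled CN acceptor. The preformed complex was mixed in a stopped-flow instrument with 100 µM (final) unlabeled PVIVIT to block rebinding, at room temperature or 36 °C. Dissociation was followed as the fall in FRET signal, fitted as a single exponential; half-time was taken from the rate (n = 4).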

CN = conditions: cited from earlier work; for Kd: read-out: Kd for CN, natural recognition sites
[4] = system: CN-YFP / AKAP79-YFP mobility in rat hippocampal neuron dendritic spines; experiment: FRAP microscopy in single dendritic spines; type: cell-based; conditions: wildtype AKAP79-YFP in dendritic spines, single exponential fit

calcineurin (CN), sequence (Q08209 1-381): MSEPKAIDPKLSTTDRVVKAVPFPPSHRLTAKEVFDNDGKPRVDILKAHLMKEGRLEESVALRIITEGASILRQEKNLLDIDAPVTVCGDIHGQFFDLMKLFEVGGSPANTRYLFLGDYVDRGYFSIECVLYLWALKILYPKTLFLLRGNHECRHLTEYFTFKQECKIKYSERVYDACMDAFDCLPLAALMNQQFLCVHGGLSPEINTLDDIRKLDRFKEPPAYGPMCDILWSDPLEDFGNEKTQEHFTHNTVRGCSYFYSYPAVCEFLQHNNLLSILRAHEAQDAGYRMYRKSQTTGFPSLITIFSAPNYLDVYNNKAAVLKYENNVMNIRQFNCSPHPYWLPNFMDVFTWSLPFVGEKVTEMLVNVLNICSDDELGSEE
calcineurin (CN), sequence (P63098 16-170 partner): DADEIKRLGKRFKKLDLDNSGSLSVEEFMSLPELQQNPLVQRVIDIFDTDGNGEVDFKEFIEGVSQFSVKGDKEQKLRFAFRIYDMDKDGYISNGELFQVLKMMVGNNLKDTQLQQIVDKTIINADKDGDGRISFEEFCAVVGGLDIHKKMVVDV

Row | Substance | rescue of NFAT nuclear translocation [2] | Kd (CN) [µM] | further results
1 | AIAIIIT |  |  | Ki (calcineurin (CN) [1]): 3.7 µM
2 | PAAIIIT |  |  | Ki (calcineurin (CN) [1]): 47 µM
3 | PIAIIIA | somewhat less efficiently |  | 
4 | PPAIIIA | as efficiently as wildtype AKAP79 |  | 
5 | PPAIIIT | completely unable to rescue signaling |  | fold stronger binding to CN than wildtype AKAP79 (calcineurin (CN) [1]; GST fusion proteins displacing labeled PVIVIT): ~ 4 fold; half-time of dissociation (calcineurin (CN) [3]; corresponding to mean dissociation rate): ~ 163 ms; mean dissociation rate (calcineurin (CN) [3]; preformed complex mixed with excess unlabelled PVIVIT, mean of n = 4): 4.24 s⁻¹
6 | PQIIIS |  | 5 | 
7 | PRIEIA |  |  | shift in Kd caused by PRIEIT>PRIEIA substitution in NFAT1 (CN): 10 fold
8 | PRIEIT |  | ~25 | 
9 | PSIQIT |  | ~25 | 
10 | PSIRIT |  | ~25 | 
11 | PVIAVN |  | 250 | 
12 | wildtype AKAP79: full-length RNAi-resistant human AKAP79 (YFP- or CFP-tagged) expressed in rat hippocampal neurons | rescued NFAT nuclear translocation |  | mobile fraction of AKAP79-YFP (maximal percent recovery) [4]: 61.8 ± 0.6%
